Results from ChEMBL document CHEMBL3400032 (Bioorg Med Chem, 2015).

Assays:
Liver microsome [1] = test: Clearance in human liver microsomes assessed per mg protein
[2] = Half life in rat at 1 mg/kg, iv; assay type: ADME, organism-based; set-up: dose 1 mg/kg, route intravenous; details: in vivo
[3] = Clearance in rat at 1 mg/kg, iv; assay type: ADME, organism-based; set-up: dose 1 mg/kg, route intravenous; details: in vivo
[4] = Volume of distribution at steady state in rat at 1 mg/kg, iv; assay type: ADME, organism-based; set-up: dose 1 mg/kg, route intravenous; details: in vivo, read-out: Vdss
[5] = AUC in rat at 1 mg/kg, iv; assay type: ADME, organism-based; set-up: dose 1 mg/kg, route intravenous; details: plasma
Liver microsome [6] = test: Clearance in Sprague-Dawley rat liver microsomes assessed per mg protein
[7] = Drug metabolism in human serum assessed as compound remaining at 1 uM after 30 mins by HPLC/MS/MS analysis relative to control; assay type: ADME, cell-free; details: read-out: Stability
Outline: (§1)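 Test compound at 1 µM final, incubated 30 min at 37 °C in serum, or in S9 mix (50 mM potassium phosphate pH 7.4, 3 mM NADPH, 1 mg protein/mL pooled male SD rat or human liver S9). Preincubated 5 min at 37 °C, compound added in acetonitrile–water (1:1), stopped with ice-cold acetonitrile, centrifuged, filtered, parent and carboxylate hydrolysate quantified by HPLC-MS/MS.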

[8] = Plasma concentration in rat at 10 mg/kg, po after 6 hrs; assay type: ADME, organism-based; set-up: dose 10 mg/kg, route oral
Outline: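 Rats dosed orally with prodrug; plasma levels of prodrug and carboxylate active metabolite measured over time, limit of quantification 1.0 ng/mL.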

Serum [9] = test: Drug metabolism in human serum assessed as 2-(3-aminopiperidin-1-yl)-3-(2-chlorobenzyl)-5-methyl-4-oxo-4,5-dihydro-3H-imidazo[4,5-c]quinoline-7-carboxylic acid formation at 1 uM after 30 mins by HPLC/MS/MS analysis relative to control; assay type: ADME, cell-free; details: 0.5 h; outline: as §1
[10] = Drug metabolism in Sprague-Dawley rat liver S9 fraction assessed as 2-(3-aminopiperidin-1-yl)-3-(2-chlorobenzyl)-5-methyl-4-oxo-4,5-dihydro-3H-imidazo[4,5-c]quinoline-7-carboxylic acid formation at 1 uM after 30 mins by HPLC/MS/MS analysis relative to control; assay type: ADME, subcellular; details: s9, 0.5 h; outline: as §1
[11] = Permeability of the compound at pH 5 by PAMPA; assay type: ADME; details: read-out: permeability
[12] = Permeability of the compound at pH 7.4 by PAMPA; assay type: ADME; details: read-out: permeability
[13] = Drug metabolism in Sprague-Dawley rat liver S9 fraction assessed as compound remaining at 1 uM after 30 mins by HPLC/MS/MS analysis relative to control; assay type: ADME, subcellular; details: read-out: Stability; outline: as §1
[14] = Drug metabolism in human liver S9 fraction assessed as compound remaining at 1 uM after 30 mins by HPLC/MS/MS analysis relative to control; assay type: ADME, subcellular; details: read-out: Stability; outline: as §1
[15] = Drug metabolism in rat serum assessed as compound remaining at 1 uM after 30 mins by HPLC/MS/MS analysis relative to control; assay type: ADME, cell-free; details: read-out: Stability; outline: as §1
Serum [16] = test: Drug metabolism in rat serum assessed as 2-(3-aminopiperidin-1-yl)-3-(2-chlorobenzyl)-5-methyl-4-oxo-4,5-dihydro-3H-imidazo[4,5-c]quinoline-7-carboxylic acid formation at 1 uM after 30 mins by HPLC/MS/MS analysis relative to control; assay type: ADME, cell-free; details: 0.5 h; outline: as §1
Rattus norvegicus [17] = test: Oral bioavailability in rat assessed as 2-(3-aminopiperidin-1-yl)-3-(2-chlorobenzyl)-5-methyl-4-oxo-4,5-dihydro-3H-imidazo[4,5-c]quinoline-7-carboxylic acid level at 10 mg/kg; assay type: ADME, organism-based; details: in vivo
[18] = Drug metabolism in human liver S9 fraction assessed as metabolite 3 formation at 1 uM after 30 mins by HPLC/MS/MS analysis relative to control; assay type: ADME, subcellular; details: s9, 0.5 h; outline: as §1
[19] = AUC in rat at 1.5 mg/kg, iv; assay type: ADME, organism-based; set-up: dose 1.5 mg/kg, route intravenous; details: plasma
[20] = Clearance in rat at 1.5 mg/kg, iv; assay type: ADME, organism-based; set-up: dose 1.5 mg/kg, route intravenous; details: in vivo
[21] = Volume of distribution at steady state in rat at 1.5 mg/kg, iv; assay type: ADME, organism-based; set-up: dose 1.5 mg/kg, route intravenous; details: in vivo, read-out: Vdss
[22] = Half life in rat at 1.5 mg/kg, iv; assay type: ADME, organism-based; set-up: dose 1.5 mg/kg, route intravenous; details: in vivo
Serum [23] = test: Drug metabolism in rat serum assessed as 2-(3-aminopiperidin-1-yl)-3-(2-chlorobenzyl)-5-methyl-4-oxo-4,5-dihydro-3H-imidazo[4,5-c]quinoline-8-carboxylic acid formation at 1 uM after 30 mins by HPLC/MS/MS analysis relative to control; assay type: ADME, cell-free; details: 0.5 h; outline: as §1
Serum [24] = test: Drug metabolism in human serum assessed as 2-(3-aminopiperidin-1-yl)-3-(2-chlorobenzyl)-5-methyl-4-oxo-4,5-dihydro-3H-imidazo[4,5-c]quinoline-8-carboxylic acid formation at 1 uM after 30 mins by HPLC/MS/MS analysis relative to control; assay type: ADME, cell-free; details: 0.5 h; outline: as §1
[25] = Drug metabolism in human liver S9 fraction assessed as 2-(3-aminopiperidin-1-yl)-3-(2-chlorobenzyl)-5-methyl-4-oxo-4,5-dihydro-3H-imidazo[4,5-c]quinoline-8-carboxylic acid formation at 1 uM after 30 mins by HPLC/MS/MS analysis relative to control; assay type: ADME, subcellular; details: s9, 0.5 h; outline: as §1
[26] = Drug metabolism in Sprague-Dawley rat liver S9 fraction assessed as 2-(3-aminopiperidin-1-yl)-3-(2-chlorobenzyl)-5-methyl-4-oxo-4,5-dihydro-3H-imidazo[4,5-c]quinoline-8-carboxylic acid formation at 1 uM after 30 mins by HPLC/MS/MS analysis relative to control; assay type: ADME, subcellular; details: s9, 0.5 h; outline: as §1
Rattus norvegicus [27] = test: Oral bioavailability in rat assessed as 2-(3-aminopiperidin-1-yl)-3-(2-chlorobenzyl)-5-methyl-4-oxo-4,5-dihydro-3H-imidazo[4,5-c]quinoline-8-carboxylic acid level at 10 mg/kg; assay type: ADME, organism-based; details: in vivo
[28] = AUC in rat at 3 mg/kg, iv; assay type: ADME, organism-based; set-up: dose 3 mg/kg, route intravenous; details: plasma
[29] = Volume of distribution at steady state in rat at 3 mg/kg, iv; assay type: ADME, organism-based; set-up: route intravenous, dose 3 mg/kg; details: in vivo, read-out: Vdss
[30] = Half life in rat at 3 mg/kg, iv; assay type: ADME, organism-based; set-up: dose 3 mg/kg, route intravenous; details: in vivo
[31] = Clearance in rat at 3 mg/kg, iv; assay type: ADME, organism-based; set-up: dose 3 mg/kg, route intravenous; details: in vivo

Structure (SMILES) | remaining at 0.5 h, 1 µM [7] | Papp [11] | Papp [12] | remaining at 0.5 h, 1 µM [13] | remaining at 0.5 h, 1 µM [14] | remaining at 0.5 h, 1 µM [15] | Drug metabolism (Serum [23]) | Drug metabolism (Serum [24]) | Drug metabolism [25] | Drug metabolism [26] | also measured
Cn1c(=O)c2c(nc(N3CCC[C@@H](N)C3)n2Cc2cc(F)ccc2Cl)c2cc(C(=O)O)ccc21 |  |  |  |  |  |  |  |  |  |  | CLH (Liver microsome [1]): < 10 µL/min/mg; half-life [2]: 1.3 h; clearance [3]: 222 mL/min/kg; Vd [4]: 7.1 L/kg; AUC [5]: 75.3 ng·h/mL; CLH (Liver microsome [6]): < 10 µL/min/mg
COC(=O)c1ccc2c3nc(N4CCC[C@@H](N)C4)n(Cc4ccccc4Cl)c3c(=O)n(C)c2c1.Cl | 92% | 36.2 ×10⁻⁶ cm/s | 41.4 ×10⁻⁶ cm/s | 70% | > 99% | 8.4% |  |  |  |  | concentration at 6 h [8]: < 1 ng/mL; Drug metabolism (Serum [9]): metabolite_detected; Drug metabolism [10]: metabolite_detected; Drug metabolism (Serum [16]): metabolite_detected; F (Rattus norvegicus [17]): 90%; Drug metabolism [18]: metabolite_detected
Cn1c(=O)c2c(nc(N3CCC[C@@H](N)C3)n2Cc2ccccc2Cl)c2cc(C(=O)O)ccc21 |  | < 0.1 ×10⁻⁶ cm/s | < 0.1 ×10⁻⁶ cm/s |  |  |  |  |  |  |  | CLH (Liver microsome [1]): < 10 µL/min/mg; AUC [19]: 188 ng·h/mL; clearance [20]: 132 mL/min/kg; Vd [21]: 2.9 L/kg; half-life [22]: 1 h; CLH (Liver microsome [6]): < 10 µL/min/mg
Cl.Cn1c(=O)c2c(nc(N3CCC[C@@H](N)C3)n2Cc2ccccc2Cl)c2cc(C(=O)OCOC(=O)C(C)(C)C)ccc21 | 73% | 6.5 ×10⁻⁶ cm/s | 6.3 ×10⁻⁶ cm/s | < 0.5% | < 0.5% | 0.6% | metabolite_detected | metabolite_detected | metabolite_detected | metabolite_detected | 
Cl.Cn1c(=O)c2c(nc(N3CCC[C@@H](N)C3)n2Cc2ccccc2Cl)c2cc(C(=O)OCCCN3CCOCC3)ccc21 | 7% | < 0.1 ×10⁻⁶ cm/s | 3.4 ×10⁻⁶ cm/s | 78% | 48% | 76% | metabolite_detected | metabolite_detected | metabolite_detected | metabolite_detected | 
C[C@@H]1CN(CCOC(=O)c2ccc3c(c2)c2nc(N4CCC[C@@H](N)C4)n(Cc4ccccc4Cl)c2c(=O)n3C)C[C@H](C)O1.Cl | < 0.5% | 10.1 ×10⁻⁶ cm/s | 18 ×10⁻⁶ cm/s | 30% | 22% | 92% | metabolite_detected | metabolite_detected |  | metabolite_detected | 
CN(C)CCCOC(=O)c1ccc2c(c1)c1nc(N3CCC[C@@H](N)C3)n(Cc3ccccc3Cl)c1c(=O)n2C.Cl | < 0.5% | < 0.1 ×10⁻⁶ cm/s | < 0.1 ×10⁻⁶ cm/s | > 99% | > 99% | 38% | metabolite_detected | metabolite_detected | metabolite_detected | metabolite_detected | 
Cl.Cn1c(=O)c2c(nc(N3CCC[C@@H](N)C3)n2Cc2ccccc2Cl)c2cc(C(=O)OCCN3CCOCC3)ccc21 | 6.8% | 0.9 ×10⁻⁶ cm/s | 7.1 ×10⁻⁶ cm/s | > 99% | 37% | 50% | metabolite_detected | metabolite_detected | metabolite_detected | metabolite_detected | 
Cn1c(=O)c2c(nc(N3CCC[C@@H](N)C3)n2Cc2cc(F)ccc2Cl)c2ccc(C(=O)O)cc21 |  |  |  |  |  |  |  |  |  |  | half-life [2]: 8.3 h; clearance [3]: 167 mL/min/kg; Vd [4]: 31.5 L/kg; AUC [5]: 99.9 ng·h/mL
COC(=O)c1ccc2c(c1)c1nc(N3CCC[C@@H](N)C3)n(Cc3ccccc3Cl)c1c(=O)n2C.Cl | 80% | 34.1 ×10⁻⁶ cm/s | 47.4 ×10⁻⁶ cm/s | < 0.5% | > 99% | 72% | metabolite_detected | metabolite_detected | metabolite_detected | metabolite_detected | F (Rattus norvegicus [27]): 2.4%
Cn1c(=O)c2c(nc(N3CCC[C@@H](N)C3)n2Cc2ccccc2Cl)c2ccc(C(=O)O)cc21 |  | < 0.1 ×10⁻⁶ cm/s | < 0.1 ×10⁻⁶ cm/s |  |  |  |  |  |  |  | CLH (Liver microsome [1]): < 10 µL/min/mg; AUC [28]: 276 ng·h/mL; Vd [29]: 4.5 L/kg; CLH (Liver microsome [6]): < 10 µL/min/mg; half-life [30]: 0.6 h; clearance [31]: 181 mL/min/kg
CN(C)CCOC(=O)c1ccc2c(c1)c1nc(N3CCC[C@@H](N)C3)n(Cc3ccccc3Cl)c1c(=O)n2C.Cl | < 0.5% | < 0.1 ×10⁻⁶ cm/s | 0.6 ×10⁻⁶ cm/s | > 99% | > 99% | 97% | metabolite_detected | metabolite_detected | metabolite_detected | metabolite_detected | 
